# Screening results deposited in PubChem by Broad Institute.
# Tcruzi prolif = T. cruzi intracellular proliferation inhibitors, primary screen, cell-based, beta-gal Tulahuen parasites, NIH3T3 host, luminescence. T. cruzi beta-gal in NIH3T3, GalScreen luminescence, 90 h. inhibition, % at 8.34 µM. 5.9% of 77,000 active. AID 624255, 2012;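 active means mean inhibition above about 93%, with at least 55% of replicates each passing it, limit read from the data, passing the limit was not always enough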
# IDH1 R132H inh = inhibitors of IDH1 R132H reductase, primary screen, biochemical, plate reader, single point; diaphorase/resazurin fluorescence, 60 min; inhibition, % at 10 µM; 0.18% of 70,000 active; AID 624101, 2012; in the data active means inhibition above about 34%;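 further: 0% = DMSO and 100% = no enzyme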
# Target sequence (O75874 whole entry R132H): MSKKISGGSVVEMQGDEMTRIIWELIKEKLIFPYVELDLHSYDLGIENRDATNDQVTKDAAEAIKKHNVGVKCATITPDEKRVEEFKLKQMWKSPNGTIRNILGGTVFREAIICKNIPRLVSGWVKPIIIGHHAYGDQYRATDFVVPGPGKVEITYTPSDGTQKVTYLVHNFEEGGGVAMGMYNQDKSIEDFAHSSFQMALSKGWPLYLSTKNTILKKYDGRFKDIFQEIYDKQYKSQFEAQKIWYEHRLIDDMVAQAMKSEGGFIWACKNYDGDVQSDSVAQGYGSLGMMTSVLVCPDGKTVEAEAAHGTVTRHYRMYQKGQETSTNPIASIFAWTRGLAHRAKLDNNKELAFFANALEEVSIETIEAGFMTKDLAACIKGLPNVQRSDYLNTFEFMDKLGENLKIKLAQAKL
# Pf Dd2 inh = P. falciparum Dd2 growth inhibitors, primary screen, SYBR Green fluorescence, single dose replicates; 72 h; stronger effect = lower value; activity change, % at 10 µM; 2.3% of 94,000 active; in the data active means activity change below about -80%
# KDM4C inh = inhibitors of GASC-1 (KDM4C) histone demethylase, primary screen, biochemical, single concentration HTS; Lysine-specific demethylase 4C (Homo sapiens), Q9H3R0; GST-KDM4C 2-372, H3K9me3 peptide, LANCE TR-FRET; inhibition, % at 12.5 µM; 0.15% of 96,000 active;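 active means mean replicate inhibition above about 25%, with at least 55% of replicates also reaching it, limit read from the data, passing the limit was not always enough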
#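 Test system – GST-tagged GASC-1 (JMJD2C) catalytic fragment, aa 2-372 · Medium – HEPES buffer, pH 7.5, plus ascorbate · Reagent – H3K9me3 peptide with Fe(II)/2OG · Compound – one test concentration per compound · Timing – 30 min reaction, 60 min detection, RT · Technique – TR-FRET with Eu antibody and ULight streptavidin, EDTA stop · Read-out basis – inhibition from TR-FRET ratio decrease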
# Numbers without * were called inactive; nt = no result shown; ! = repeats disagree. Sampled rows, rich in hits. Any-hit rate of the full collection: about 5.9%.
SMILES,Tcruzi prolif,IDH1 R132H inh,Pf Dd2 inh,KDM4C inh
COc1ccc2c3c(n(C)c2c1)[C@H](CO)N(Cc1ccc(F)cc1)CC31CCN(CC2CC2)CC1,nt,nt,-84*,0
C[C@@H]1CN([C@H](C)CO)C(=O)c2cccc(NC(=O)Nc3ccc4c(c3)OCO4)c2O[C@@H]1CN(C)Cc1ccc(C(=O)Nc2ccccc2N)cc1,110,nt,-91*,-1
COc1ccc(NC(=O)CSc2n[nH]c(-c3ccncc3)n2)cc1,nt,0,nt,nt
COc1ccc2c3c([nH]c2c1)[C@@H](CO)N(C(=O)Nc1ccc(F)cc1)CC31CN(Cc2ccccc2OC)C1,nt,nt,-92*,-3
C[C@@H]1CN([C@H](C)CO)C(=O)c2cccc(NC(=O)Nc3cccc4ccccc34)c2O[C@@H]1CN(C)Cc1ccc(C(=O)Nc2ccccc2N)cc1,nt,0,-92*,12
COc1ccc(S(=O)(=O)N(C)C[C@@H]2OCCCC[C@@H](C)Oc3ccc(NC(=O)Nc4ccc(C(F)(F)F)cc4)cc3C(=O)N([C@H](C)CO)C[C@@H]2C)cc1,59,nt,-84*,-1
CNC[C@H]1Oc2cc(C#Cc3ccncc3)ccc2S(=O)(=O)N([C@H](C)CO)C[C@H]1C,nt,nt,18,2
CC1(C)CC(=O)C2=C(C1)N(CC1CCCO1)C(=O)C2(NC(=O)c1ccccc1)C(F)(F)F (stereo not given),nt,1,nt,nt
COc1ccc(S(=O)(=O)N(C)C[C@H]2OCCCC[C@@H](C)Oc3ccc(NC(=O)Nc4ccc(C(F)(F)F)cc4)cc3C(=O)N([C@@H](C)CO)C[C@@H]2C)cc1,80,2,-85*,-1
Fc1ccc(-c2ccc(C3[C@@H]4CN(Cc5ccccc5)C[C@H]3N4)cc2)cc1 (stereo not given in full),nt,nt,-82*!,41*!
CCc1c(C)sc(NC(=O)c2ccc(Cn3nc(C)c(Cl)c3C)o2)c1C(N)=O,nt,0,nt,nt
C[C@@H]1CN([C@H](C)CO)C(=O)c2cc(NC(=O)CCCCCC(=O)Nc3ccccc3N)ccc2O[C@@H](C)CCCCO[C@H]1CN(C)Cc1ccc(Cl)c(Cl)c1,nt,3,-91*,0
C[C@H](CO)N1C[C@H](C)[C@@H](CN(C)Cc2ccncc2)Oc2ccc(NC(=O)c3ccncc3)cc2CC1=O,10,1,17,-1
O=C(O)CN(c1cc(Cl)cc(Cl)c1)S(=O)(=O)c1ccccc1,nt,0,nt,nt
COc1ccc(Br)cc1/C=N/NC(=O)CCCCCCC(=O)Nc1ccccc1O,nt,0,nt,nt
CC(C)CC#Cc1ccc2c(c1)O[C@@H](CN(C)Cc1ccc3c(c1)OCO3)[C@@H](C)CN([C@@H](C)CO)S2(=O)=O,47,0,-64,-3
CO[C@@H]1CN(C)C(=O)c2ccc(NS(=O)(=O)c3cccc(F)c3)cc2OC[C@@H](C)N(Cc2cc(F)ccc2F)C[C@@H]1C,nt,0,-14,2
O=S(=O)(c1ccccc1F)N1CC[C@H]2[C@H](CO)Nc3ccc(-c4ccc(F)cc4)cc3[C@H]21,90,nt,4,1
CCOC(=O)c1ccccc1NC(=O)C(C)Oc1ccc2c(C)cc(=O)oc2c1 (stereo not given),nt,1,nt,nt
CCNC(=O)CCc1nc(-c2ccc(OC)cc2)no1,nt,0,nt,nt
C[C@H]1CN([C@@H](C)CO)S(=O)(=O)c2ccc(C#Cc3ccncc3)cc2O[C@@H]1CN(C)S(=O)(=O)c1ccccc1,23,12,-93*,28*
CCCN1[C@@H]2c3ccc(-c4ccccc4)c(=O)n3C[C@@H]2[C@@H](CO)[C@@H]1C(=O)N[C@@H](C)c1ccccc1,81,nt,-39,10
COc1ccc(CN(C)C[C@H]2OCCCC[C@@H](C)Oc3ccc(NS(=O)(=O)c4ccccc4)cc3C(=O)N([C@H](C)CO)C[C@H]2C)cc1,-18,nt,-55,0
COc1ccc(CN2C[C@H](C)[C@@H](OC)CN(C)C(=O)c3cc(NC(=O)c4nc5ccccc5s4)ccc3OC[C@@H]2C)cc1,nt,0,-85*,0
O=C(CCCN1C(=O)c2ccccc2C1=O)Nc1ccccc1F,nt,0,nt,nt
SMILES,Tcruzi prolif,IDH1 R132H inh,Pf Dd2 inh,KDM4C inh
C[C@H]1CN([C@@H](C)CO)S(=O)(=O)c2ccc(C#CC3CCCC3)cc2O[C@H]1CN(C)C,-62,0,-65,1
COc1cccc(-c2ccc([C@H]3[C@@H](CO)N4CCCCN(C(=O)c5ccc6c(c5)OCO6)C[C@@H]34)cc2)c1,95,nt,25,-1
CCCN(C)C[C@H]1Oc2ncc(C#Cc3ccccc3OC)cc2C(=O)N([C@H](C)CO)C[C@H]1C,nt,0,-87*,-3
CCCN(C)C[C@H]1Oc2ncc(C#Cc3ccc(F)cc3)cc2C(=O)N([C@@H](C)CO)C[C@H]1C,92,-1,-86*,-2
Cc1cc(=O)[nH]c(SCCOc2cccc(Br)c2)n1,nt,0,nt,nt
C[C@@H]1CN([C@H](C)CO)C(=O)c2cc(C3=CCCC3)cnc2O[C@H]1CN(C)C(=O)Nc1ccc(F)cc1,46,nt,1,3
Cc1ccc(S(=O)(=O)N(C)C[C@@H]2Oc3cc(C#Cc4ccncc4)ccc3S(=O)(=O)N([C@@H](C)CO)C[C@H]2C)cc1,82,0,-81*,nt
COc1cccc2cc(C(=O)C3C(=O)C(=O)N(c4cc(C)on4)C3c3ccccc3)oc12 (stereo not given),nt,-1,nt,nt
COc1ccc(S(=O)(=O)Nc2ccc3c(c2)C(=O)N([C@H](C)CO)C[C@@H](C)[C@@H](CN(C)S(=O)(=O)c2ccc(Cl)cc2)OCCCC[C@@H](C)O3)cc1,91,nt,-89*,-4
O=C(c1ccc(F)cc1)N1CC(=O)N2[C@H](CO)[C@H](c3ccc(C#Cc4ccc(F)cc4)cc3)[C@H]2C1,nt,nt,-91*,1
CC1(CO)C=Cc2c(cc(O)c3c(=O)c(-c4ccc(O)cc4)coc23)O1 (stereo not given),nt,0,nt,nt
C[C@H]1CN([C@@H](C)CO)C(=O)c2cc(C#Cc3ccncc3)cnc2O[C@@H]1CN(C)Cc1ccncc1,68,37*,-19,1
C[C@@H]1CN([C@@H](C)CO)C(=O)c2cccc(NS(=O)(=O)c3ccc(Cl)cc3)c2O[C@@H]1CN(C)Cc1ccc(C(=O)Nc2ccccc2N)cc1,99,nt,-92*,-1
COc1ccc(NC(=O)CSc2nnc(-c3ccc(NC(=O)c4ccc(C)cc4)cc3)n2C)cc1Cl,nt,1,nt,nt
C[C@@H]1CN([C@H](C)CO)C(=O)c2cc(NC(=O)Nc3ccc(C(F)(F)F)cc3)ccc2O[C@H]1CN(C)C(=O)Nc1cccc2ccccc12,-3,0,-95*,3
O=C(CSc1nc(-c2ccccc2)cc(C(F)(F)F)n1)Nc1ccc2c(c1)CCC2,nt,1,nt,nt
O=C(C1CCCC1)N1CCCCN2[C@H](C1)[C@@H](c1ccc(C#CC3(O)CCCC3)cc1)[C@@H]2CO,70,nt,-41,nt
CCCNC(=O)N1[C@@H](C#N)[C@@H](c2ccccc2)[C@@H]1CO,-62,nt,8,-2
N#Cc1ccccc1CSc1nc2ccc(NC(=O)c3ccc(F)cc3)cc2s1,nt,0,nt,nt
OC[C@H]1[C@H](c2ccccc2)C2(CN(Cc3ccccc3F)C2)N1Cc1ccccc1F,nt,nt,-93*,5
COc1ccc(S(=O)(=O)N(C)C[C@H]2OCc3ccccc3-c3c(n(C)c4ccccc34)C(=O)N([C@@H](C)CO)C[C@H]2C)cc1,83,0,-83*,-1
C[C@H](CO)N1C[C@H](C)[C@@H](CN(C)C(=O)Nc2ccc(C(F)(F)F)cc2)OCCCC[C@H](C)Oc2ccc(NC(=O)Nc3ccc(F)cc3)cc2C1=O,119*,1,-38,-3
C[C@@H]1CN([C@H](C)CO)C(=O)c2cccc(NS(=O)(=O)c3ccccc3)c2O[C@@H]1CN(C)Cc1ccc(-c2ccccc2)cc1,64,nt,-4,-1
